In ChEMBL document CHEMBL3351393, “iNOS inhibitory activity of sesquiterpenoids and a monoterpenoid from the rhizomes of Curcuma wenyujin” (J Nat Prod, 2014):

Experiments:
RAW264.7 [1] = assay: Inhibition of LPS-induced NO production in mouse RAW264.7 cells by Griess assay; type: functional, cell-based
In short: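 RAW 264.7 mouse macrophages were seeded at 1 × 10^5 cells/well and left to adhere 2 h at 37 °C in 5% CO2. Nitrite accumulated in the supernatant was measured with Griess reagent, and IC50 values were derived. Hydrocortisone served as positive control.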

RAW264.7 [2] = assay: Cytotoxicity against mouse RAW264.7 cells by MTT assay; type: cell-based

| Compound | IC50 (RAW264.7 [1]) [µM] | Activity (RAW264.7 [2]) |
| --- | --- | --- |
| CC1=C2C[C@H]3[C@@](C)(O)CC[C@@]34O[C@@]2(C[C@@]4(C)O)OC1=O | 8.5 | Non-toxic |
| CC(C)=C1C[C@]2(O)[C@@H](C)CC[C@@H]2[C@@](C)(O)CC1=O | 89.2 | Non-toxic |
| CC(C)=C1C[C@]2(O)[C@@H](CC[C@@H]2C)[C@@](C)(O)CC1=O | 92.4 | Non-toxic |
| C=C(C)[C@@H]1CC[C@](C)(O)[C@H]1CC(C(=O)O)=C(C)C | 68.4 | Non-toxic |
| C=C(C)[C@H]1CC[C@](C)(O)[C@H]1CC(C(=O)O)=C(C)C | 66.5 | Non-toxic |
| CC(=O)C(C[C@@H]1[C@H](C(C)=O)CC[C@]1(C)O)=C(C)C | 78.7 | Non-toxic |
| Cc1coc2c1C(=O)[C@]1(O)[C@@H](C)CC[C@H]1C(CO)=C2 | 47.7 | Non-toxic |
| CC1=C2C[C@H]3[C@@](C)(O)CC[C@@]34O[C@@]2(C[C@]4(C)O)OC1=O | 7.6 | Non-toxic |
| CC1=CC(=O)[C@@H]2C[C@@H]3[C@@](C)(O)CC[C@]13OC2(C)C | 79.8 | Non-toxic |
| CC(C)=C1C[C@@]23O[C@]1(O)C[C@@](C)(O)[C@H]2CC[C@H]3C | 87.6 | Non-toxic |
| CC(C)=C1C[C@@H]2O[C@H](CC[C@]2(C)O)/C(C)=C/C1=O | 48.6 | Non-toxic |
| C/C1=C\[C@H](O)C[C@]2(C)O[C@H]2C(=O)c2c(C)coc2C1 | 78.2 | Non-toxic |
| CC1=CC(=O)C[C@@H]2[C@H]1CC[C@@]2(C)O | 77.9 | Non-toxic |
| C[C@]12CCC(=O)C=C1CC[C@@H]1[C@@H]2[C@@H](O)C[C@@]2(C)[C@H]1CC[C@]2(O)C(=O)CO [HYDROCORTISONE] | 51.4 |  |
